KCNK9 block: human KCNK9 channel inhibition. Q9NPC2. HEK293 KCNK9, FluxOR thallium flux fluorescence; active compounds read low. B-score at 10 µM. actives 1.2% (n = 310,000). AID 488922;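 active means ratio B-score over 3 SD below the library mean, with starting fluorescence within 5 SD of its mean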;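 further: negative B-score means less thallium flux so channel inhibition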
Target sequence (Q9NPC2 whole entry, looked up): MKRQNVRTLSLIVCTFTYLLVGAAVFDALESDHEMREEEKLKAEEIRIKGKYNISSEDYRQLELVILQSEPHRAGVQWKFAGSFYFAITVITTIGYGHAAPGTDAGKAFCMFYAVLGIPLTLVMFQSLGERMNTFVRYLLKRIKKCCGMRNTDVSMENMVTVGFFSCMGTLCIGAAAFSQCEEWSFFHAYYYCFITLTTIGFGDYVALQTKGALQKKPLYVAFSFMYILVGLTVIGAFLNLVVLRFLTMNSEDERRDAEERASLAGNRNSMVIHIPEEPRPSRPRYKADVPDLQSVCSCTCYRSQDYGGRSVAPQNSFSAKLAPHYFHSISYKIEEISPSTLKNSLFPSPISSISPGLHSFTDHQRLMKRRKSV
hERG protect: hERG (human) protection from proarrhythmic block; CHO-hERG, FluxOR thallium flux, dofetilide IC70 present; activation (rescue from dofetilide block), less the hit threshold, % at 10 µM; actives 0.51% (n = 310,000);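 active means activation above the mean of controls blocked by dofetilide plus 5 SD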;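 further: thallium influx through hERG after potassium depolarization seen as dye fluorescence rise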
KCNQ1 block: human KCNQ1 channel inhibition; CHO-K1 KCNQ1, FluxOR thallium flux fluorescence; active compounds read high; B-score at 10 µM; actives 1.3% (n = 310,000);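 active means compounds whose thallium flux B-score, printed positive for inhibition, exceeds three library SD while starting fluorescence stays within three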;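 further: channel opened by potassium depolarization with thallium stimulus after 20 min compound exposure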
Kir21 block: blocks the mouse Kir2.1 inward-rectifier potassium channel. P35561. HEK293-Kir2.1, FluxOR thallium flux fluorescence; active compounds read low. B-score at 10 µM. actives 0.85% (n = 310,000). AID 1672;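 active means fluorescence ratio B-score at or below minus 3 SD of library scores, with starting-brightness B-score within 2 SD, cut at about -4.2 in these data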;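 further: channel flux triggered by added potassium and thallium sulfate stimulus; B-score of peak minus minimum fluorescence over baseline after thallium stimulus; more negative B-score means stronger Kir2.1 block with less thallium influx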
KCNQ1 pot: human KCNQ1 channel potentiation or activation; CHO-K1 KCNQ1, thallium flux FluxOR fluorescence; active compounds read high; B-score at 10 µM; actives 0.35% (n = 310,000);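 active means fluorescence ratio B-score, a plate-corrected score, at least three library SD, with initial intensity B-score within 5 SD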
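Schedule – 37 °C overnight plating, 90-min dark dye load, 20-min compound pretreatment · System – stable KCNQ1 CHO-K1 line · Probe or stimulus – thallium- and potassium-containing depolarizing buffer · Measured by – kinetic FluxOR fluorescence, 10 s baseline plus 110 s post-stimulus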
KCNK3 block: human KCNK3 channel inhibition, primary screen | O14649 | CHO-KCNK3 thallium flux, FluxOR fluorescence; active compounds read low | B-score at 10 µM | actives 0.84% (n = 340,000);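 active means B-score under library mean minus 4 SD, starting fluorescence ratio at most library mean plus 5 SD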;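 further: more negative B-score means stronger inhibition of thallium flux through KCNK3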
Numbers stand for hits; n = inactive; x = no result given; ! = repeats disagree. Hits are enriched below; roughly 3.7% of the tested compounds scored in any of these assays.

SMILES | KCNK9 block | hERG protect | KCNQ1 block | Kir21 block | KCNQ1 pot | KCNK3 block
COc1cc(NS(=O)(=O)c2ccc(NC(=S)NC(=O)c3sc4cc(F)ccc4c3Cl)cc2)nc(OC)n1 | n | n | n | n | n | n
COc1ccc(C2c3ccc4ccccc4c3Oc3ncn(CCCO)c(=N)c32)cc1OC (stereo unspecified) | n | n | n | n | 9 | n
O=C(NCc1ccccc1C(F)(F)F)C1CC(c2cc(C(F)(F)F)cc(C(F)(F)F)c2)=NO1 (stereo unspecified) | n | n | 6 | n | n | n
Oc1ccc2ccccc2c1/C=N/Nc1nnc(-c2ncc[nH]2)c2ccccc12 | n | n | 8 | n | n | n
Cc1cc(C(=O)CSc2nc3ccc(Cl)cc3[nH]2)c(C)n1C | n | n | n | n | n | n
CC(C)(C)c1ccc(S(=O)(=O)CC(O)CSc2nc3c(cc2C#N)CCCC3)cc1 (stereo unspecified) | n | n | n | n | n | n
O=S(=O)(c1ccc(Cl)cc1)N1CCC(O)(CN2CCN(Cc3ccccc3)CC2)CC1 | n | n | n | -5.39 | n | n
CC1N(C)c2cc(NC(=O)c3cccs3)c(P(=O)(Nc3ccc([N+](=O)[O-])cc3)N3CCOCC3)cc2C1(C)C (stereo unspecified) | -7.2 | n | n | n | n | n
COc1ccc(C(c2c(NC(=O)c3ccco3)sc(C)c2C)N2CCOCC2)cc1 (stereo unspecified) | x | x | x | x | x | -11
COc1cc2oc(=O)ccc2cc1-c1c(OC)ccc2ccc(=O)oc12 | x | x | x | x | x | n
Cc1cccc(/C=C/C(=O)c2ccc([N+](=O)[O-])o2)c1 | n | n | 8 | n | n | n
COc1ccc(CNS(=O)(=O)c2ccc(F)c(C(=O)Nc3ccc(OC)cc3)c2)cc1 | n | 4.8 | n | n | n | n
Cc1ccc(-c2nc(N)s[n+]2-c2ccccc2)cc1 | n | 10 | n | n | n | n
CC(C)c1nc2c(s1)CCc1onc(-c3cccc([N+](=O)[O-])c3)c1-2 | -6.7 | n | n | n | n | n
COc1cc2c(c(O)c1OC)-c1c(cc(OC)c(OC)c1O)[C@@H](OC(=O)c1ccccc1)[C@@](C)(O)[C@@H](C)[C@@H]2OC(C)=O | n | 4.7 | n | n | n | x
Cc1ccc(C(=O)Nc2nc3ccccc3c(=O)s2)cc1 | n | 23.1 | n | n | 35 | n
O=[N+]([O-])c1cccc(-c2noc3c2-c2nc(Cc4cccc5ccccc45)sc2CC3)c1 | n | n | n | n | n | n
COc1ccc(C2CC(=O)Oc3c(C(CCN4CCCC(C)C4)c4ccc(N(C)C)cc4)c(OC)cc(OC)c32)cc1 (stereo unspecified) | n | n | 7 | n | n | n
CC(=O)c1ccc(N2CCN(C(=O)c3ccc(Cl)c(NC4=NC5CS(=O)(=O)CC5S4)c3)CC2)cc1 (stereo unspecified) | n | n | n | n | n | n
CSc1nc(Cl)c(Cc2ccc(OC(C)C)cc2)c(N2CCOCC2)n1 | -7.5 | n | 7 | n | n | n
CCOC(=O)N1CCN(Cc2nc(C3CC3)no2)CC1 | n | n | n | n | n | n
Cc1ccc(C2NC(=NCc3ccccc3)Nc3nc(C)cc(=O)n32)cc1 (stereo unspecified) | n | n | n | n | n | n
O=C(Nc1ccccc1)N1CCN(Cc2ccc(Cl)cc2)CC1 | n | n | n | n | n | n
COc1ccc(OC)c(NC(=O)c2ccc3c(c2)OCO3)c1 | n | n | n | n | n | n
CCOC(=O)C1CCN(S(=O)(=O)c2c(Cl)ccc3nonc23)CC1 | n | n | n | n | 9 | n
SMILES | KCNK9 block | hERG protect | KCNQ1 block | Kir21 block | KCNQ1 pot | KCNK3 block
COCc1ccc(C(=O)N2CCCCC2C(=O)Nc2ccc(-n3nc(C)cc3C)cc2)o1 (stereo unspecified) | n | n | n | n | n | n
Cc1noc(C)c1COC(=O)[C@H](C)NS(=O)(=O)c1ccc(Cl)c(Cl)c1 | n | n | n | -5.23 | n | n
CC(C)CN(C(=O)CSc1nc(N)cc(N)n1)C1CCS(=O)(=O)C1 (stereo unspecified) | x | x | x | x | x | n
CCCCCn1c(=S)[nH]c2ncccc2c1=O | n | 12 | n | n | 20 | n
C#CCOCCOCCOCCNc1nc(N2CCN(C(=O)[C@H](C)n3cc(CCC(=O)O)nn3)CC2)nc(N2CCN(C(=O)[C@H](Cc3ccc(O)cc3)n3cc(CCO)nn3)CC2)n1 | x | x | x | x | x | n
COc1cc(/C=C(\C#N)C(=O)c2c[nH]c3ccccc23)cc(OC)c1O | n | n | 7 | n | n | n
CC(C)(C)C(=O)c1no[n+]([O-])c1/C(=N/O)C(C)(C)C | n | n | 6 | n | n | n
O=C(Nc1cccc(NC(=O)c2cccnc2)c1)c1cccnc1 | n | n | n | n | n | n
CC(=O)c1ccc(N2CCN(C(=O)/C=C/c3ccc(S(=O)(=O)NCc4ccco4)cc3)CC2)cc1 | n | 4.9 | n | n | n | n
Cc1ccc(C(=O)/C=C\NCc2ccccc2)cc1 | n | n | n | n | n | n
NS(=O)(=O)c1cnccc1Oc1cccc(Cl)c1 | n | n | n | n | n | n
CCCCn1c(N)c(N(CCOC)C(=O)COC(=O)CCOc2ccc(C)cc2)c(=O)[nH]c1=O | x | x | x | x | x | n
CCCC(=O)N(CCN(Cc1ccccc1)C(=O)CCC)Cc1ccccc1 | n | n | n | n | n | n
Nc1nc(N)c(N=Nc2ccc(C(=O)O)cc2)c(N)n1 | n | n | n | n | 11 | n
O=C(N/N=C/c1ccccn1)c1ccco1 | n | n | n | n | n | n
O=S(=O)(NCc1csc(-c2ccccc2)n1)c1ccc(Cl)s1 | n | n | n | -4.6 | n | n
CN(CC(=O)Nc1cccc(S(=O)(=O)N2CCCC2)c1)CC(=O)Nc1ccc(F)c(F)c1F | x | x | x | x | x | n
CCCn1nc(NC(=O)c2cccs2)c2cc3cc(C)ccc3nc21 | -7.1 | n | n | n | n | n
O=C(N/N=C\c1ccc(Sc2ccccn2)o1)c1cccc(F)c1 | n | n | n | n | n | n
CCCOC(=O)/C(C(N)=NCc1ccccc1)=C(\O)OCCC | -6.59 | n | n | n | n | n
O=C(NC(c1ccc(Cl)cc1)c1c(O)ccc2ccccc12)c1ccccc1 (stereo unspecified) | x | x | x | x | x | n
Cn1nnnc1SCCNC(=O)C1CCC(=O)N(Cc2ccc(Cl)cc2)C1 (stereo unspecified) | n | n | n | n | n | n
CCOC(=O)c1c(NC(=O)CN2CCN(C(=O)c3ccco3)CC2)sc2c1CCCC2 | n | 29 | n | n | 14 | n
COc1ccc(CNCCC(c2ccc(F)cc2)c2ccc(OC(C)C)cc2)cc1OC (stereo unspecified) | n | n | n | -9 | n | n
COc1cc(S(=O)(=O)Nc2ccccc2)ccc1N=Cc1c(C)[nH]n(-c2ccc(C)cc2)c1=O | -9.62 | n | n | n | n | x
CC(C)CCNC(=O)C(c1cccnc1)N(Cc1ccccc1)C(=O)Cn1nnc2ccccc21 (stereo unspecified) | n | n | n | n | n | n
CC(CCc1ccccc1)NC(=O)CN1C(=O)NC2(CCCCC2C)C1=O (stereo unspecified) | x | x | x | x | x | n
CC(NC(=O)c1cccc(Cn2cc([N+](=O)[O-])cn2)c1)c1ccc(C(C)(C)C)cc1 (stereo unspecified) | -7.6 | n | n | n | n | n
Cc1cc(O)c(C(C)C)cc1NS(=O)(=O)c1ccccc1 | n | n | n | -6.8 | n | n
